Key:
[1] = target: Tyrosine-protein kinase FRK (Homo sapiens) (UniProt P42685); experiment: Competitive binding affinity to FRK (unknown origin) at 10 uM in presence of ATP relative to control
In short: (§1)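 In vitro ATP-site competition binding assay, part of profiling against a diverse panel of 128 kinases. Each compound was tested at a single concentration of 10 µM. Kinome selectivity was summarized as S15 selectivity scores.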

[2] = target: Mitogen-activated protein kinase 1 (Homo sapiens, UniProt P28482); experiment: Competitive binding affinity to ERK2 (unknown origin) at 10 uM in presence of ATP relative to control; in short: as §1
Chain of Mitogen-activated protein kinase 1 (P28482 whole entry, canonical isoform): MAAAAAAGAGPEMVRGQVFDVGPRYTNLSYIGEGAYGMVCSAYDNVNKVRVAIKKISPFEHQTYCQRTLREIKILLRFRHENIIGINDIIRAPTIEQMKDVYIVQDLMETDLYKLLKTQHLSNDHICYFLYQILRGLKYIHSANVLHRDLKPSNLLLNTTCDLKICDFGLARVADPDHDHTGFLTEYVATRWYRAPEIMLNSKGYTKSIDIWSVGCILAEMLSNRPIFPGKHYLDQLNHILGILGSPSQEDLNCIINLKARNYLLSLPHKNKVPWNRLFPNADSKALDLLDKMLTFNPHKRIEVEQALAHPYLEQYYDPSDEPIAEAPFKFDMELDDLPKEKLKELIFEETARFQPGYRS

[3] = target: Casein kinase I isoform gamma-1 (Homo sapiens) (UniProt Q9HCP0); experiment: Competitive binding affinity to CSNK1G1 (unknown origin) at 10 uM in presence of ATP relative to control
Chain of Casein kinase I isoform gamma-1 (Homo sapiens) (Q9HCP0 whole entry, looked up, canonical isoform): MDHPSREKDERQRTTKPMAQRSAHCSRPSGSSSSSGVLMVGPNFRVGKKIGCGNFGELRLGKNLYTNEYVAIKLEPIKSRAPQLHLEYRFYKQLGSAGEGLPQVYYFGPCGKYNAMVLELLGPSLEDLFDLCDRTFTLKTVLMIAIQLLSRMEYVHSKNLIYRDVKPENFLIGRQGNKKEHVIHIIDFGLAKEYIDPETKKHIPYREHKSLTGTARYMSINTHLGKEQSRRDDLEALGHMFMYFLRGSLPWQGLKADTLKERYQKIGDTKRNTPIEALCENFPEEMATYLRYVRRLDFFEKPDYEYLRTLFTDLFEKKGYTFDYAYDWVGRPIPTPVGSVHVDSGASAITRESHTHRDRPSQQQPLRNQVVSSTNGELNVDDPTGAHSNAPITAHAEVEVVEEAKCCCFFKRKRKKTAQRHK

[4] = target: Tyrosine-protein kinase CSK (Homo sapiens) (UniProt P41240); experiment: Competitive binding affinity to CSK (unknown origin) at 10 uM in presence of ATP relative to control
Chain of Tyrosine-protein kinase CSK (Homo sapiens) (P41240 2-450 limits assumed): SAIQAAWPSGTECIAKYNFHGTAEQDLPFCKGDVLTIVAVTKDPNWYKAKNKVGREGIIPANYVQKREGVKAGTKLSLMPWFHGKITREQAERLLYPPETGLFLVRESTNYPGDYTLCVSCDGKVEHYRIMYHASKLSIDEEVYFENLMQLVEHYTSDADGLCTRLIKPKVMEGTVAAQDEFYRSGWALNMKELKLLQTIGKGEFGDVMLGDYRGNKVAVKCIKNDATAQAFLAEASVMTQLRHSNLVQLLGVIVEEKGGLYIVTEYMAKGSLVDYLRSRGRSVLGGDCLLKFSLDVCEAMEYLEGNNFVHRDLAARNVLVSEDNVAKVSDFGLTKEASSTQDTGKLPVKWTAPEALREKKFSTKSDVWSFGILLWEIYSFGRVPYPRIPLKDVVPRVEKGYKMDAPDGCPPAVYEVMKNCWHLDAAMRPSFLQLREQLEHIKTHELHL

[5] = target: Dual specificity protein kinase CLK4 (Homo sapiens) (UniProt Q9HAZ1); experiment: Competitive binding affinity to CLK4 (unknown origin) at 10 uM in presence of ATP relative to control
Chain of Dual specificity protein kinase CLK4 (Homo sapiens) (Q9HAZ1 whole entry, looked up): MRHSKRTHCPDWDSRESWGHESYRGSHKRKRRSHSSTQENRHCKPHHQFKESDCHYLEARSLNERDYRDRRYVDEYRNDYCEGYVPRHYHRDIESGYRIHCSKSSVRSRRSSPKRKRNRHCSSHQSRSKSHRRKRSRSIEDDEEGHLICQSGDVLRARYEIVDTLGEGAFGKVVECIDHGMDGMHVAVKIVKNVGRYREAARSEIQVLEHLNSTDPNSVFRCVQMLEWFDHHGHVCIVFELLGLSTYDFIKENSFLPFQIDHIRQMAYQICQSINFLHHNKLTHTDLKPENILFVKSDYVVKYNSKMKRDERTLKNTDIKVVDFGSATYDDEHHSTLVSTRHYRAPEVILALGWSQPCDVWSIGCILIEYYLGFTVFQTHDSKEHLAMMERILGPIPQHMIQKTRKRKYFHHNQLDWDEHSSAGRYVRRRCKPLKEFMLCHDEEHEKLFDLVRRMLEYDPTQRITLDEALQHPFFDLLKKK

[6] = target: Dual specificity protein kinase CLK3 (Homo sapiens) (UniProt P49761); experiment: Competitive binding affinity to CLK3 (unknown origin) at 10 uM in presence of ATP relative to control
[7] = target: Calcium/calmodulin-dependent protein kinase kinase 1 (Homo sapiens) (UniProt Q8N5S9); experiment: Competitive binding affinity to CAMKK1 (unknown origin) at 10 uM in presence of ATP relative to control
Chain of Calcium/calmodulin-dependent protein kinase kinase 1 (Homo sapiens) (Q8N5S9 whole entry, looked up): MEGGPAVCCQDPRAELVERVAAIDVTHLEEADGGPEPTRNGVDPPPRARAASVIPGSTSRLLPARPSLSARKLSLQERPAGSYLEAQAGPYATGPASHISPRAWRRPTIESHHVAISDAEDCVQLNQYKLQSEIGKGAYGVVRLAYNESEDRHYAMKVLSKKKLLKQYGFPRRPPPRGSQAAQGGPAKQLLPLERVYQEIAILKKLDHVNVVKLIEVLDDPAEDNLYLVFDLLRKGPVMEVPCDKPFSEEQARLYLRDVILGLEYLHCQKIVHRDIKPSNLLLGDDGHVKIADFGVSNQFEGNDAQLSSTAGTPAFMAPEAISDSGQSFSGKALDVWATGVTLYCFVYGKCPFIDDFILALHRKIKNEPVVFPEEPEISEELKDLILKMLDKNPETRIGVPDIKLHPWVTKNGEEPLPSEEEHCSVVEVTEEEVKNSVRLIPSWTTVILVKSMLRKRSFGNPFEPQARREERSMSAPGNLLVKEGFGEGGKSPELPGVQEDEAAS

[8] = target: Calcium/calmodulin-dependent protein kinase type II subunit gamma (Homo sapiens) (UniProt Q13555); experiment: Competitive binding affinity to CAMK2G (unknown origin) at 10 uM in presence of ATP relative to control
[9] = target: Calcium/calmodulin-dependent protein kinase type 1 (Homo sapiens, UniProt Q14012); experiment: Competitive binding affinity to CAMK1 (unknown origin) at 10 uM in presence of ATP relative to control
[10] = target: Tyrosine-protein kinase ABL1 (Homo sapiens) (UniProt P00519); experiment: Competitive binding affinity to ABL1 (unknown origin) at 10 uM in presence of ATP relative to control
[11] = target: T1, Tyrosine-protein kinase TXK (Homo sapiens) (UniProt P42681); experiment: Competitive binding affinity to TXK (unknown origin) at 10 uM in presence of ATP relative to control
T1 sequence (whole entry): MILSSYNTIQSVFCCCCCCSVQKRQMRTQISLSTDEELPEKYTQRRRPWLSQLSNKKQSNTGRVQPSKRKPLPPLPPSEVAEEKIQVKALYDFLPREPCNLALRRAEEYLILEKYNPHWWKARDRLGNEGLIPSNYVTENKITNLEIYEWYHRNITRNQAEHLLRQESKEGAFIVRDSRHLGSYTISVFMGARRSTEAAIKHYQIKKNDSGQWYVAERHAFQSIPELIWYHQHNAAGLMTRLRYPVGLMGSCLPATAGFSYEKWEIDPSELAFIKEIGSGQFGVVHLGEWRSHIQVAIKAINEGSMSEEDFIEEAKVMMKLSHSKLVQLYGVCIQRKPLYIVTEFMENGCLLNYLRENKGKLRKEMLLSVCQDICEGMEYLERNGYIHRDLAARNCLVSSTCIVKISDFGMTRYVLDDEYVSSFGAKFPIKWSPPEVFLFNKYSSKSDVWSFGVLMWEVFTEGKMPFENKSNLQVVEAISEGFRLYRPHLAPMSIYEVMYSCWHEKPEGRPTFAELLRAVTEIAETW
In short: (§2)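 In vitro ATP-site competition binding assay across a diverse panel of 128 kinases, with compound tested at a single concentration. Kinase selectivity scores (S15) were calculated from the panel profiles.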

[12] = target: Angiopoietin-1 receptor (Homo sapiens) (UniProt Q02763); experiment: Competitive binding affinity to TIE2 (unknown origin) at 10 uM in presence of ATP relative to control; in short: as §2
Chain of Angiopoietin-1 receptor (Homo sapiens) (Q02763 whole entry): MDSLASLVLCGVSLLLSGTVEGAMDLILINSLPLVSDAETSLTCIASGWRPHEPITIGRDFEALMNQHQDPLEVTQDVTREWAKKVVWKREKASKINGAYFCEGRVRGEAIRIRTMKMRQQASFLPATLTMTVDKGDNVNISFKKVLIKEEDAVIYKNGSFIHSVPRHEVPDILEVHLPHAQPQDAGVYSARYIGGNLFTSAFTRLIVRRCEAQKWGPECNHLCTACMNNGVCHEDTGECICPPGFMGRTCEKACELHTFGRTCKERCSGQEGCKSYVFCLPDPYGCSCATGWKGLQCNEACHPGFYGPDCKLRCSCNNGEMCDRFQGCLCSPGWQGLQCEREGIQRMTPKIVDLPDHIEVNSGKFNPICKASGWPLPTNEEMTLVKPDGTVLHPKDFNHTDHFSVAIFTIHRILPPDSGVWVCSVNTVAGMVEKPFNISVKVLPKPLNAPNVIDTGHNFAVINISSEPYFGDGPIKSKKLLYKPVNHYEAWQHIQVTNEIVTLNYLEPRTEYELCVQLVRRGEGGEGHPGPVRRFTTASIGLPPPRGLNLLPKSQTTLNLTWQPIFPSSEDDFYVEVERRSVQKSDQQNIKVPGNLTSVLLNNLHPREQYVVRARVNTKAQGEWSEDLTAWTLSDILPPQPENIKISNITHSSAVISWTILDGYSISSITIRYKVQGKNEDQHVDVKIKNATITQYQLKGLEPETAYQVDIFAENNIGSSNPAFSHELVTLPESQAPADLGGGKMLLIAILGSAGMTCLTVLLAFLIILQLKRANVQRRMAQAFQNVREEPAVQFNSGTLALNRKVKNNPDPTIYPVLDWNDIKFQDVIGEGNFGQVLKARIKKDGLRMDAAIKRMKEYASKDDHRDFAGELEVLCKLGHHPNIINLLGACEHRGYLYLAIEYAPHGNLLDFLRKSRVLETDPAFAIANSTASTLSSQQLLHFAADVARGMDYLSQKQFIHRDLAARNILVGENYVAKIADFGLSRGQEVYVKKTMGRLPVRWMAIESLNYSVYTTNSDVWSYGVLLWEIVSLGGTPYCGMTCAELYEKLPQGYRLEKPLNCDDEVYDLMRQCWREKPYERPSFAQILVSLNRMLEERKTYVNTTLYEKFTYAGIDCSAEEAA

[13] = target: Mitogen-activated protein kinase 9 (Homo sapiens, UniProt P45984)
Chain of Mitogen-activated protein kinase 9 (P45984 whole entry): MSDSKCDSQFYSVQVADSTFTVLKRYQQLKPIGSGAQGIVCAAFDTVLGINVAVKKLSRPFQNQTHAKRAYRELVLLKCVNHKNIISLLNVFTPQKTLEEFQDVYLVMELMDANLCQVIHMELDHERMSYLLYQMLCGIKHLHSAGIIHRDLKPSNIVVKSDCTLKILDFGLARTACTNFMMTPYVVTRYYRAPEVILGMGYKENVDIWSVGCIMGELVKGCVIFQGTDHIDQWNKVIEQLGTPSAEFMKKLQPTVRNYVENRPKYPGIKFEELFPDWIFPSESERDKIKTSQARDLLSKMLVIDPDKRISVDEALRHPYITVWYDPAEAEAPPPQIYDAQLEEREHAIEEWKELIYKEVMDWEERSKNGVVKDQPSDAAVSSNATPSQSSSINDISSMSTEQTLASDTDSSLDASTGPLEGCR

[14] = target: STE20-like serine/threonine-protein kinase (Homo sapiens) (UniProt Q9H2G2); experiment: Competitive binding affinity to SLK (unknown origin) at 10 uM in presence of ATP relative to control; in short: as §2
[15] = target: Ribosomal protein S6 kinase alpha-3 (Homo sapiens) (UniProt P51812); experiment: Competitive binding affinity to RPS6KA3 domain 1 (unknown origin) at 10 uM in presence of ATP relative to control; in short: as §2
[16] = target: cAMP-dependent protein kinase catalytic subunit alpha (Homo sapiens) (UniProt P17612); experiment: Competitive binding affinity to PKAC-alpha (unknown origin) at 10 uM in presence of ATP relative to control; in short: as §2
[17] = target: T2, Phosphorylase b kinase gamma catalytic chain, liver/testis isoform (Homo sapiens) (UniProt P15735); experiment: Competitive binding affinity to PHKG2 (unknown origin) at 10 uM in presence of ATP relative to control; in short: as §2
T2 sequence (whole entry): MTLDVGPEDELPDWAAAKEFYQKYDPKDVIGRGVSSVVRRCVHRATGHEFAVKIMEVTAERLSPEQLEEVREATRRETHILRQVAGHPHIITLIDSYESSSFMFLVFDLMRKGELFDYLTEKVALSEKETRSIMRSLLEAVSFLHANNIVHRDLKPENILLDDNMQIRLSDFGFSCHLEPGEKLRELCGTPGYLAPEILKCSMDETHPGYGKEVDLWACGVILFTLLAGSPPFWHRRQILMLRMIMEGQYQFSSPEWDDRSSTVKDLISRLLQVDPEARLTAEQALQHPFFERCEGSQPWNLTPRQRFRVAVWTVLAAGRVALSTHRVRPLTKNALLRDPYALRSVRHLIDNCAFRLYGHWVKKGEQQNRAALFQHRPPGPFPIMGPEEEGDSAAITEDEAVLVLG

[18] = target: Cyclin-dependent kinase 16 (Homo sapiens) (UniProt Q00536); experiment: Competitive binding affinity to PCTK1 (unknown origin) at 10 uM in presence of ATP relative to control; in short: as §2
Chain of Cyclin-dependent kinase 16 (Homo sapiens) (Q00536 whole entry): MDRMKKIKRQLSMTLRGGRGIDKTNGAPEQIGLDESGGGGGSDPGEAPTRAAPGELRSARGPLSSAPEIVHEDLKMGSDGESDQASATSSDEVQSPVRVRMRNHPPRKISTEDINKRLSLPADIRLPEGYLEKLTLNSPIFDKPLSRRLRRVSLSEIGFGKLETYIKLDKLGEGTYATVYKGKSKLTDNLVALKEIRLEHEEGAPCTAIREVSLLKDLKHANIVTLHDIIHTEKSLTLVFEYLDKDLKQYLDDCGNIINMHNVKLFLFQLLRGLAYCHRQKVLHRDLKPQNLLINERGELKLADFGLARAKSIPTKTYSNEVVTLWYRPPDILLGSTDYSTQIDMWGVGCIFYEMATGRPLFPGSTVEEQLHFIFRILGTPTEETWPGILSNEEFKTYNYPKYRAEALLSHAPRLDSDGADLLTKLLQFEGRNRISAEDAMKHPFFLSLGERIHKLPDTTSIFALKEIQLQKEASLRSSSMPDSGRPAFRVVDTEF

[19] = target: Serine/threonine-protein kinase PAK 4 (Homo sapiens) (UniProt O96013); experiment: Competitive binding affinity to PAK4 (unknown origin) at 10 uM in presence of ATP relative to control; in short: as §2
[20] = target: Mitogen-activated protein kinase 14 (Homo sapiens, UniProt Q16539); experiment: Competitive binding affinity to p38-alpha (unknown origin) at 10 uM in presence of ATP relative to control; in short: as §2
Chain of Mitogen-activated protein kinase 14 (Q16539 whole entry): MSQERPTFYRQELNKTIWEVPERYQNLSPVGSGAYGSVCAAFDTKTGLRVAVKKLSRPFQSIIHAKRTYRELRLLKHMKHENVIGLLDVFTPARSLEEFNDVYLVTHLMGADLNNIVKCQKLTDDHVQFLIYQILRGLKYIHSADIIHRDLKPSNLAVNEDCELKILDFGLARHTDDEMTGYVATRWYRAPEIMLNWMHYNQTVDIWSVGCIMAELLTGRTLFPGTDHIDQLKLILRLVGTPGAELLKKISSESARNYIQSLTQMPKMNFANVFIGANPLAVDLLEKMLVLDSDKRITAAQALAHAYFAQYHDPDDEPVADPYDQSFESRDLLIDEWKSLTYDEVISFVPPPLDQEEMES

[21] = target: Serine/threonine-protein kinase Nek6 (Homo sapiens) (UniProt Q9HC98); experiment: Competitive binding affinity to NEK6 (unknown origin) at 10 uM in presence of ATP relative to control; in short: as §2
Chain of Serine/threonine-protein kinase Nek6 (Homo sapiens) (Q9HC98 whole entry): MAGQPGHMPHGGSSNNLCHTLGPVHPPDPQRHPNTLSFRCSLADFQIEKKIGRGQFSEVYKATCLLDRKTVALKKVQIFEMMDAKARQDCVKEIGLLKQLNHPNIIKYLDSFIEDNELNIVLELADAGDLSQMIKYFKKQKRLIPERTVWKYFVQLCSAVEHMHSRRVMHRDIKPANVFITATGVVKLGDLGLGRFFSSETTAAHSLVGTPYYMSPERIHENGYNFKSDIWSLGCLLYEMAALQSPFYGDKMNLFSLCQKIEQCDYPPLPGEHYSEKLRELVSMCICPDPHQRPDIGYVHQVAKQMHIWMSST

[22] = target: Mitogen-activated protein kinase 8 (Homo sapiens, UniProt P45983); experiment: Competitive binding affinity to JNK1 (unknown origin) at 10 uM in presence of ATP relative to control
In short: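 In vitro ATP-site competition binding assay across a diverse panel of 128 kinases, with each compound tested at a single concentration. Kinase binding is expressed relative to control.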

Compound	inhibition [1]	inhibition [2]	inhibition [3]	inhibition [4]	inhibition [5]	inhibition [6]	inhibition [7]	inhibition [8]	inhibition [9]	inhibition [10]	inhibition [11]	inhibition [12]	IC50 [13]	inhibition [14]	inhibition [15]	inhibition [16]	inhibition [17]	inhibition [18]	inhibition [20]	inhibition [22]	other results
O[C@H]1CC[C@H](Nc2nccc(-n3ccc4ccccc43)n2)CC1	< 50%	< 50%	< 50%	< 50%	95%	< 50%	< 50%	67%	73%	< 50%	< 50%	< 50%	360 nM	< 50%	< 50%	< 50%	< 50%	99%	< 50%	98%	inhibition [19]: < 50%; inhibition [21]: < 50%
CS(=O)(=O)CCCOc1cccc2c1ccn2-c1ccnc(N[C@H]2CC[C@H](C(=O)N3CCC(O)CC3)CC2)n1		> 85%							> 85%				66 nM						> 85%	> 85%	
O=C([C@H]1CC[C@H](Nc2nccc(-n3nnc4ccccc43)n2)CC1)N1CCOCC1	< 50%	86%	75%	< 50%	94%	< 50%	< 50%	< 50%	< 50%	92%	< 50%	< 50%	180 nM	< 50%	90%	< 50%	< 50%	91%	< 50%	100%	inhibition [19]: < 50%; inhibition [21]: 66%
O[C@H]1CC[C@H](Nc2nccc(-c3n[nH]c4ccccc34)n2)CC1	< 50%	82%	92%	< 50%	100%	94%	85%	88%	98%	< 50%	< 50%	< 50%	650 nM	99%	97%	< 50%	90%	100%	< 50%	100%	inhibition [19]: 92%; inhibition [21]: 77%

Further lines, with some results ahead:

inhibition [1]	inhibition [2]	inhibition [3]	inhibition [4]	inhibition [5]	inhibition [6]	inhibition [7]	inhibition [8]	inhibition [9]	inhibition [10]	inhibition [11]	inhibition [12]	IC50 [13]	inhibition [14]	inhibition [15]	inhibition [16]	inhibition [17]	inhibition [18]	inhibition [20]	inhibition [22]	Compound	other results
< 50%	< 50%	< 50%	< 50%	99%	< 50%	< 50%	80%	76%	< 50%	< 50%	< 50%	350 nM	< 50%	< 50%	< 50%	< 50%	99%	< 50%	99%	O[C@H]1CC[C@H](Nc2nccc(-n3ncc4ccccc43)n2)CC1	inhibition [19]: < 50%; inhibition [21]: < 50%
< 50%	< 50%	100%	< 50%	100%	94%	< 50%	< 50%	89%	< 50%	< 50%	< 50%	170 nM	< 50%	84%	< 50%	100%	100%	< 50%	99%	N[C@H]1CC[C@H](Nc2nccc(-n3nnc4ccccc43)n2)CC1	inhibition [19]: < 50%; inhibition [21]: < 50%
< 50%	< 50%	97%	< 50%	98%	82%	< 50%	69%	< 50%	< 50%	< 50%	< 50%	110 nM	< 50%	77%	< 50%	83%	100%	< 50%	99%	O[C@H]1CC[C@H](Nc2nccc(-n3nnc4ccccc43)n2)CC1	inhibition [19]: < 50%; inhibition [21]: 73%

Source: ChEMBL document CHEMBL2424622, “Development of amino-pyrimidine inhibitors of c-Jun N-terminal kinase (JNK): kinase profiling guided optimization of a 1,2,3-benzotriazole lead” (Bioorg Med Chem Lett, 2013)
